# Measurements as given in ChEMBL document CHEMBL2380289, “Ligand based approach to L-type calcium channel by imidazo[2,1-b]thiazole-1,4-dihydropyridines: from heart activity to brain affinity” (J Med Chem, 2013).
# Experiments:
# [1] = Displacement of [3H]-PN200-110 from L-type calcium channel dihydropyridine binding site in Wistar rat cortex homogenate after 60 mins by liquid scintillation spectometric analysis; type: tissue-based
# In short: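 Competition binding on rat cortex homogenate with (+)-[5-methyl-3H]PN200-110. Compounds are dissolved in DMSO as 10⁻² M stocks and diluted in buffer. Six displacer concentrations are tested, each in triplicate. IC50 is obtained by −log probit analysis and Ki by the Prusoff method. Values are mean ± SEM of 3−5 separate experiments done in triplicate.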
# Rattus norvegicus = species: Rattus norvegicus; assay: Displacement of [3H]-PN200-110 from L-type calcium channel dihydropyridine binding site in Wistar rat cortex homogenate at 100 uM after 60 mins by liquid scintillation spectometric analysis relative to control; type: tissue-based
# In short: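 Binding on rat cortex homogenate using (+)-[5-methyl-3H]PN200-110. The read-out is percent of maximal radioligand displacement at 100 μM test compound. Compounds are made up as 10⁻² M DMSO stocks and diluted in buffer. Values are from 3−5 separate experiments done in triplicate.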
# [2] = Displacement of [3H]-PN200-110 from voltage-gated calcium channel subunit alpha Cav1.2a (unknown origin) expressed in HEK293 cells after 90 mins by liquid scintillation counting analysis; type: cell-based, Homo sapiens
# In short: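 Intact HEK-293 cells stably transfected with a rabbit Cav1.2a (α1c-a) plasmid are used. They are incubated with 0.5 nM (+)-[5-methyl-3H]PN200-110 plus competitor at 0.001−100 μM, from 10⁻² M DMSO stocks diluted in buffer. IC50 values are given as mean ± SEM.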
# [3] = Displacement of [3H]-PN200-110 from L-type calcium channel in Hartley guinea pig ventricular membrane […] after 90 mins; set-up: species or system Cavia porcellus
# Cavia porcellus [4] = species: Cavia porcellus; assay: Displacement of [3H]-PN200-110 from L-type calcium channel in Hartley guinea pig ventricular membrane […] after 90 mins relative to control
# [5] = Displacement of [3H]-PN200-110 from L-type calcium channel in Hartley guinea pig atrial membrane after 90 mins; type: cell membranes, Cavia porcellus, Cardiac atrium
# In short: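 Guinea pig atrial membranes are labelled at the 1,4-DHP site with (+)-[5-methyl-3H]PN200-110 at 0.5 nM. Competitor is added over 0.001−100 μM from 10⁻² M DMSO stocks diluted in buffer. Results are given as IC50 and Ki, mean ± SEM. Student's t-test is applied with P<0.001.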
# Cavia porcellus [6] = species: Cavia porcellus; assay: Displacement of [3H]-PN200-110 from L-type calcium channel in Hartley guinea pig atrial membrane at 100 uM after 90 mins relative to control; type: cell membranes; details: Cardiac atrium
# Ileum [7] = assay: Relaxant activity in potassium depolarized guinea pig ileum longitudinal smooth muscle assessed as inhibition of calcium-induced contraction; type: functional, tissue-based; details: Cavia porcellus
# In short: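 K⁺-depolarized (80 mM) guinea pig ileum longitudinal smooth muscle is used. Calcium-induced contraction is measured with cumulative compound addition.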
# Ileum [8] = assay: Relaxant activity in potassium depolarized guinea pig ileum longitudinal smooth muscle assessed as inhibition of calcium-induced contraction at 10^-7 M relative to control; type: functional, Cavia porcellus; set-up: scale not given: the % may be the effect or the level left
# Aorta [9] = assay: Relaxant activity in potassium depolarized guinea pig aortic strips assessed as inhibition of calcium-induced contraction at 10^-4 M relative to control; type: functional, Cavia porcellus; set-up: scale not given: the % may be the effect or the level left
# In short: (§1)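 Guinea pig aortic strips and ileum longitudinal smooth muscle are depolarized with 80 mM K⁺. The read-out is percent inhibition of calcium-induced contraction. Aorta is tested at 10⁻⁴ M and ileum at 10⁻⁵ M.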
# [10] = Negative chronotropic activity in guinea pig right atrium assessed as decrease in atrial rate; type: functional, tissue-based; details: Cavia porcellus, Cardiac atrium
# In short: (§2)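 Isolated guinea pig atria are used, with left atria driven at 1 Hz. Compounds are added cumulatively. EC50 is derived from log concentration−response curves by Litchfield–Wilcoxon probit analysis, n = 6−7. EC50 is not calculated when the maximal effect is below 50%.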
# [11] = Negative chronotropic activity in guinea pig right atrium assessed as decrease in atrial rate at 5x10'-6 M relative to control; type: functional, Cavia porcellus, Cardiac atrium; set-up: scale not given: the % may be the effect or the level left
# [12] = Negative inotropic activity in guinea pig left atrium assessed as decrease in developed tension at 10^-4 M relative to control; type: functional, Cavia porcellus, Cardiac atrium; set-up: scale not given: the % may be the effect or the level left
# HEK293 = assay: Displacement of [3H]-PN200-110 from voltage-gated calcium channel subunit alpha Cav1.2a (unknown origin) expressed in HEK293 cells at 100 uM after 90 mins by liquid scintillation counting analysis relative to control; type: cell-based; details: Homo sapiens
# Ileum [13] = assay: Relaxant activity in potassium depolarized guinea pig ileum longitudinal smooth muscle assessed as inhibition of calcium-induced contraction at 5x10'-7 M relative to control; type: functional, Cavia porcellus; set-up: scale not given: the % may be the effect or the level left
# Aorta [14] = assay: Relaxant activity in potassium depolarized guinea pig aortic strips assessed as inhibition of calcium-induced contraction at 5x10'-5 M relative to control; type: functional, Cavia porcellus; set-up: scale not given: the % may be the effect or the level left
# [15] = Selectivity ratio of EC50 for negative chronotropic activity in guinea pig right atrium to EC50 for negative inotropic activity in guinea pig left atrium; type: functional, Cavia porcellus, Cardiac atrium
# [16] = Negative inotropic activity in guinea pig left atrium assessed as decrease in developed tension; type: functional, tissue-based; details: Cavia porcellus, Cardiac atrium; in short: as §2
# Ileum [17] = assay: Relaxant activity in potassium depolarized guinea pig ileum longitudinal smooth muscle assessed as inhibition of calcium-induced contraction at 10^-4 M relative to control; type: functional, Cavia porcellus; set-up: scale not given: the % may be the effect or the level left
# [18] = Negative chronotropic activity in guinea pig right atrium assessed as decrease in atrial rate at 5x10'-5 M relative to control; type: functional, Cavia porcellus, Cardiac atrium; set-up: scale not given: the % may be the effect or the level left
# [19] = Negative inotropic activity in guinea pig left atrium assessed as decrease in developed tension at 10^-6 M relative to control; type: functional, Cavia porcellus, Cardiac atrium; set-up: scale not given: the % may be the effect or the level left
# [20] = Negative chronotropic activity in guinea pig right atrium assessed as decrease in atrial rate at 10^-5 M relative to control; type: functional, Cavia porcellus, Cardiac atrium; set-up: scale not given: the % may be the effect or the level left
# Ileum [21] = assay: Relaxant activity in potassium depolarized guinea pig ileum longitudinal smooth muscle assessed as inhibition of calcium-induced contraction at 5x10'-6 M relative to control; type: functional, Cavia porcellus; set-up: scale not given: the % may be the effect or the level left
# Ileum [22] = assay: Relaxant activity in potassium depolarized guinea pig ileum longitudinal smooth muscle assessed as inhibition of calcium-induced contraction at 10^-5 M relative to control; type: functional, Cavia porcellus; set-up: scale not given: the % may be the effect or the level left; in short: as §1
# [23] = Negative chronotropic activity in guinea pig right atrium assessed as decrease in atrial rate at 10^-4 M relative to control; type: functional, Cavia porcellus, Cardiac atrium; set-up: scale not given: the % may be the effect or the level left
# In short: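 The read-out is decrease in rate of spontaneously beating isolated guinea pig right atrium at 10⁻⁴ M. It is expressed as percent change from control, n = 7−8.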
# [24] = Negative inotropic activity in guinea pig left atrium assessed as decrease in developed tension at 10^-5 M relative to control; type: functional, Cavia porcellus, Cardiac atrium; set-up: scale not given: the % may be the effect or the level left
# Ileum [25] = assay: Relaxant activity in potassium depolarized guinea pig ileum longitudinal smooth muscle assessed as inhibition of calcium-induced contraction at 5x10'-5 M relative to control; type: functional, Cavia porcellus; set-up: scale not given: the % may be the effect or the level left
SMILES,IC50 [1] [µM],Ki [1] [µM],%max (Rattus norvegicus) [%],IC50 [3] [µM],Ki [3] [µM],%max (Cavia porcellus [4]) [%],IC50 [5] [µM],Ki [5] [µM],%max (Cavia porcellus [6]) [%],IC50 (Ileum [7]) [µM],EC50 [10] [µM],Activity (Aorta [9]) [%],%max (HEK293) [%],further results
COC(=O)C1=C(C)NC(C)=C(C(=O)OC)C1c1c(-c2ccsc2)nc2sccn12,1.03,0.74,53,2.05,0.74,70,0.24,0.052,60,0.0023,1.06,11,65,IC50 [2]: 0.49 µM; Ki [2]: 0.15 µM; Activity (Ileum [8]): 85%; Activity [11]: 87%; Activity [12]: 47%
COC(=O)C1=C(C)NC(C)=C(C(=O)OC)C1c1c(Cl)nc2sc(C)cn12,1020,340,60,–,–,< 50,0.12,0.042,95,–,–,–,< 50,–
COC(=O)C1=C(C)NC(C)=C(C(=O)OC)C1c1c(-c2c(Cl)csc2Cl)nc2sccn12,–,–,–,–,–,–,–,–,–,0.18,2.16,–,–,Activity (Ileum [13]): 95%; Activity (Aorta [14]): 22%; Ratio EC50 [15]: 47; Activity [11]: 77%; Activity [12]: 74%; EC50 [16]: 0.046 µM
CCCc1cn2c(C3C(C(=O)OC)=C(C)NC(C)=C3C(=O)OC)c(-c3c(OC)ccc(OC)c3[N+](=O)[O-])nc2s1,–,–,–,3.32,1.16,50,0.065,0.023,53,–,–,–,55,IC50 [2]: 0.0044 µM; Ki [2]: 0.0016 µM
COC(=O)C1=C(C)NC(C)=C(C(=O)OC)C1c1c(Cl)nc2scc(C)n12,106,34.7,52,–,–,–,–,–,–,–,–,–,–,–
COC(=O)C1=C(C)NC(C)=C(C(=O)OC)C1c1c(-c2ccc(OC)c(OC)c2)nc2sccn12,0.35,0.11,77,0.046,0.016,93,0.39,0.14,50,–,–,–,55,IC50 [2]: 0.062 µM; Ki [2]: 0.023 µM
CCOC(=O)C1=C(C)NC(C)=C(C(=O)OCC)C1c1c(-c2cc(OC)ccc2OC)nc2sccn12,0.24,0.17,98,1.43,0.51,91,0.078,0.017,76,0.046,2.63,29,94,IC50 [2]: 0.86 µM; Ki [2]: 0.3 µM; Activity (Ileum [13]): 85%; Activity [20]: 88%; Activity [12]: 93%; EC50 [16]: 1.16 µM
COC(=O)C1=C(C)NC(C)=C(C(=O)OC)C1c1c(-c2ccncc2)nc2sccn12,–,–,–,–,–,–,–,–,–,0.96,–,14,–,Activity (Ileum [21]): 90%; Activity [20]: 25%; Activity [19]: 46%
COC(=O)C1=C(C)NC(C)=C(C(=O)OC)C1c1c(-c2cc(OC)ccc2OC)nc2sccn12,0.21,0.16,56,–,–,< 50,0.12,0.044,65,–,–,–,< 50,–
COC(=O)C1=C(C)NC(C)=C(C(=O)OC)C1c1c(-c2cc(OC)cc(OC)c2)nc2sccn12,1.21,0.41,79,0.84,0.31,60,0.25,0.09,54,–,–,–,50,IC50 [2]: 0.61 µM; Ki [2]: 0.19 µM
COC(=O)C1=C(C)NC(C)=C(C(=O)OC)C1c1c(-c2ccccn2)nc2sccn12,–,–,–,–,–,–,–,–,–,2.57,24.4,–,–,Activity (Ileum [22]): 87%; Activity (Aorta [14]): 28%; Ratio EC50 [15]: 45; Activity [23]: 71%; Activity [24]: 58%; EC50 [16]: 0.54 µM
COC(=O)C1=C(C)NC(C)=C(C(=O)OC)C1c1c(C(F)(F)F)nc2sccn12,1.65,0.52,75,–,–,–,–,–,–,–,–,–,–,–
COC(=O)C1=C(C)NC(C)=C(C(=O)OC)C1c1c(-c2cccc(OC)c2)nc2sccn12,0.99,0.33,90,0.45,0.16,96,0.29,0.09,92,–,–,–,< 50,–
COC(=O)C1=C(C)NC(C)=C(C(=O)OC)C1c1c(-c2ccccc2C(F)(F)F)nc2sccn12,38.6,13.9,52,–,–,< 50,0.14,0.049,91,–,–,–,< 50,–

# Second part, led by results:
IC50 [1] [µM],Ki [1] [µM],%max (Rattus norvegicus) [%],IC50 [3] [µM],Ki [3] [µM],%max (Cavia porcellus [4]) [%],IC50 [5] [µM],Ki [5] [µM],%max (Cavia porcellus [6]) [%],IC50 (Ileum [7]) [µM],EC50 [10] [µM],SMILES,Activity (Aorta [9]) [%],%max (HEK293) [%],further results
–,–,–,–,–,–,–,–,–,9.69,7.49,COC(=O)C1=C(C)NC(C)=C(C(=O)OC)C1c1c(-c2ccncc2)nc2sc(C)cn12,4,–,Activity (Ileum [17]): 97%; Activity [18]: 93%; Activity [19]: 44%
–,–,–,–,–,–,–,–,–,3.52,2.3,COC(=O)C1=C(C)NC(C)=C(C(=O)OC)C1c1c(-c2ccsc2)nc2sc(C)cn12,6,–,Activity (Ileum [22]): 74%; Activity [23]: 85%; Activity [12]: 12%
–,–,–,–,–,–,–,–,–,1.37,40.5,COC(=O)C1=C(C)NC(C)=C(C(=O)OC)C1c1c(-c2cccs2)nc2sc(C)cn12,9,–,Activity (Ileum [21]): 81%; Activity [23]: 70%; Activity [19]: 40%
–,–,–,–,–,–,–,–,–,2.81,39.9,COC(=O)C1=C(C)NC(C)=C(C(=O)OC)C1c1c(-c2ccccn2)nc2sc(C)cn12,13,–,Activity (Ileum [22]): 78%; Activity [23]: 72%; Activity [19]: 42%
–,–,–,–,–,–,–,–,–,3.55,28.4,COC(=O)C1=C(C)NC(C)=C(C(=O)OC)C1c1c(-c2cccnc2)nc2sccn12,36,–,Activity (Ileum [22]): 91%; Activity [23]: 98%; Activity [24]: 25%
0.1,0.059,70,–,–,< 50,0.022,0.0048,52,16,12.5,COC(=O)C1=C(C)NC(C)=C(C(=O)OC)C1c1c(-c2cccnc2)nc2sc(C)cn12,–,< 50,Activity (Ileum [25]): 83%; Activity (Aorta [14]): 19%; Activity [18]: 86%; Activity [19]: 18%
